According to ChEMBL document CHEMBL1147671, “Application of the Goldilocks effect to the design of potent and selective inhibitors of phenylethanolamine N-methyltransferase: balancing pKa and steric effects in the optimization of 3-methyl-1,2,3,4-tetrahydroisoquinoline inhibitors by beta-fluorination” (J Med Chem, 2006):

Tests used:
[1] = target: T1, Adrenergic receptor alpha-2 (Rattus norvegicus, UniProt P22086+P19328+P22909); test: Displacement of [3H]clonidine from alpha-2 adrenergic receptor in Sprague-Dawley rat cortex
T1 sequence (P22086 whole entry): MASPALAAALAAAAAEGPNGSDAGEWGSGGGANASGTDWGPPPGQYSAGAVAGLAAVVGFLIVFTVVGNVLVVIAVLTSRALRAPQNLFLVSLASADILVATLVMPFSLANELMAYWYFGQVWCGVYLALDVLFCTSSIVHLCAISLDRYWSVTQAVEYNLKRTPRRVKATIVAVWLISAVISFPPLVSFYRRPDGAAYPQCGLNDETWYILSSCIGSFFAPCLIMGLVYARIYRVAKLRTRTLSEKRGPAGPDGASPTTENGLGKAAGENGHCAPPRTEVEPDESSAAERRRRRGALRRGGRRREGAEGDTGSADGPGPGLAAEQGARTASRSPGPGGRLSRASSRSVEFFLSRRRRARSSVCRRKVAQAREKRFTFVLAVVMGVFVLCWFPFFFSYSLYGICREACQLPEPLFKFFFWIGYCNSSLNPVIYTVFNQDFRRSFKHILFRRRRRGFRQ
T1 sequence (P19328 whole entry): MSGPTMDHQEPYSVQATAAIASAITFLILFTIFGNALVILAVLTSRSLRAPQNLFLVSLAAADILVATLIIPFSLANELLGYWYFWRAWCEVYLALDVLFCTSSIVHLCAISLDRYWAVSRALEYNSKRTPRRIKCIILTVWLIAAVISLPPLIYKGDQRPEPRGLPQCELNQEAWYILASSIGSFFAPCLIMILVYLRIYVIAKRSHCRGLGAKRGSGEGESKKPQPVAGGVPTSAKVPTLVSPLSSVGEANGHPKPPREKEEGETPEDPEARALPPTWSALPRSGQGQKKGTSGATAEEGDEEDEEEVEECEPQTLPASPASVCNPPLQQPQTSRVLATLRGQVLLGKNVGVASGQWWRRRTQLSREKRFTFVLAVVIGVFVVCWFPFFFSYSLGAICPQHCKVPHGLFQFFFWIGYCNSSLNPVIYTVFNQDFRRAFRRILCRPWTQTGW
T1 sequence (P22909 whole entry): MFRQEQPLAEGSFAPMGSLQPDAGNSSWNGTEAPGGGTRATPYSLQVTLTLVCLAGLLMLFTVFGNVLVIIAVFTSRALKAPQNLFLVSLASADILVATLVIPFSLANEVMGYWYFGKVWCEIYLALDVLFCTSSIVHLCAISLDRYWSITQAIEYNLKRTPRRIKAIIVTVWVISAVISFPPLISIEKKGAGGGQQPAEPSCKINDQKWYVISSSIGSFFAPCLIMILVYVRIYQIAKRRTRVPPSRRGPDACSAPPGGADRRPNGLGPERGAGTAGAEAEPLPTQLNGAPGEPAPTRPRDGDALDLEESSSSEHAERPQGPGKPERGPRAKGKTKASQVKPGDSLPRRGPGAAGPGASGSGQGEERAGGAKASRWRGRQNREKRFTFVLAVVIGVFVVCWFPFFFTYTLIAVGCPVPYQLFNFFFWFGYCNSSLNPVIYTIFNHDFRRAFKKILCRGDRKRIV
Method in brief: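 Male rat cortex homogenised in ice-cold 50 mM Tris/HCl (pH 7.7 at 25 °C), washed by three 50,000 × g spins. Membranes incubated with [3H]clonidine (final 2.0 nM) and 5 test concentrations over a 16-fold range, 25 °C for 30 min. Bound ligand collected by vacuum filtration onto GF/B filters and counted by scintillation. Nonspecific binding defined with 2 μM phentolamine. Run in quadruplicate; IC50 by log-probit, Ki by Cheng-Prusoff.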

[2] = Dissociation constant, pKa of the compound; format: physicochemical
[3] = target: T2, Phenylethanolamine N-methyltransferase (Homo sapiens, UniProt P11086); test: Binding affinity to human PNMT
T2 sequence (P11086 whole entry): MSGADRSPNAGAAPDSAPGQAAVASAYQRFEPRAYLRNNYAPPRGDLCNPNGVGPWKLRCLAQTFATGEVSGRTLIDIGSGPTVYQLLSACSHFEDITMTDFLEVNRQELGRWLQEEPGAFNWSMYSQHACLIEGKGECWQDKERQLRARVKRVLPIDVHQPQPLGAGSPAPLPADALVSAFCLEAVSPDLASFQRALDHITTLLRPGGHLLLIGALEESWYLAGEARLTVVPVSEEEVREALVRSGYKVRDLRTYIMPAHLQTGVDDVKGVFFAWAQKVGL

Row | Ki [1] | pKa [2] | Ki [3] | SMILES
1 | 2500 µM |  |  | CS(=O)(=O)c1ccc2c(c1)CNC(C(F)F)C2 (racemic)
2 | > 1000 µM |  |  | NS(=O)(=O)c1ccc2c(c1)CNC(C(F)F)C2 (stereo not drawn)
3 | > 1000 µM |  |  | N#Cc1ccc2c(c1)CNC(C(F)F)C2 (racemic)
4 | > 1000 µM |  |  | COCCCNS(=O)(=O)c1ccc2c(c1)CNC(C(F)F)C2 (racemic)
5 | > 1000 µM |  |  | CCNS(=O)(=O)c1ccc2c(c1)CNC(C(F)F)C2 (racemic)
6 | > 1000 µM |  |  | FC(F)C1Cc2ccc(I)cc2CN1 (racemic)
7 | > 1000 µM |  |  | CCCNS(=O)(=O)c1ccc2c(c1)CNC(C(F)F)C2 (racemic)
8 | 150 µM | 6.42 |  | FC(F)C1Cc2ccccc2CN1 (racemic)
9 | > 1000 µM |  |  | O=[N+]([O-])c1ccc(NS(=O)(=O)c2ccc3c(c2)CNC(C(F)F)C3)cc1 (racemic)
10 | > 1000 µM |  |  | O=S(=O)(NCC(F)(F)F)c1ccc2c(c1)CNC(C(F)F)C2 (racemic)
11 | > 1000 µM | 5.83 |  | O=[N+]([O-])c1ccc2c(c1)CNC(C(F)F)C2 (racemic)
12 | > 1000 µM |  |  | COCCCNS(=O)(=O)c1ccc2c(c1)CNC(C(F)(F)F)C2 (racemic)
13 | > 1000 µM |  |  | O=S(=O)(NCC(F)(F)F)c1ccc2c(c1)CNC(C(F)(F)F)C2 (racemic)
14 | > 1000 µM |  |  | O=S(=O)(Nc1ccc(Cl)cc1)c1ccc2c(c1)CNC(C(F)F)C2 (racemic)
15 | 190 µM |  |  | FC(F)C1Cc2ccc(C(F)(F)F)cc2CN1 (racemic)
16 | > 1000 µM |  |  | CCCCNS(=O)(=O)c1ccc2c(c1)CNC(C(F)F)C2 (racemic)
17 | > 1000 µM |  |  | O=S(=O)(Nc1ccc(Cl)cc1)c1ccc2c(c1)CNC(C(F)(F)F)C2 (racemic)
18 | 230 µM | 6.12 |  | FC(F)C1Cc2ccc(Br)cc2CN1 (racemic)
19 | > 1000 µM |  | 110 µM | O=[N+]([O-])c1ccc(NS(=O)(=O)c2ccc3c(c2)CNC(C(F)(F)F)C3)cc1 (racemic)
